The source made the active and inactive calls. The calls are words filed in the database; no cut-off is given here.
Experiments:
Mus musculus [1] = assay: Antifibrotic activity against bleomycin-induced pulmonary fibrosis C57BL/6J mouse model assessed as reduction in TNF-alpha expression in plasma at 60 mg/kg, po administered via gavage qd for 14 days at 3 days post bleomycin challenge by FACSCalibur flow cytometry; type: functional, organism-based
In short: (§1)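 Female C57BL/6J mice (5‒6 weeks, 20‒25 g) were given 33 μg bleomycin intratracheally in saline under isoflurane. From day 3 they received oral gavage once daily for 14 days, with saline containing 1.4% DMSO as vehicle; n=8 per group. Vena cava blood was heparinized and spun at 3000 rpm for 10 min, and plasma was stored at −20 °C. IL-6, IL-17A and TNF-α were measured by flow cytometry; mean ± SEM.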

Mus musculus [2] = assay: Antifibrotic activity against bleomycin-induced pulmonary fibrosis C57BL/6J mouse model assessed as reduction in IL17A expression in plasma at 60 mg/kg, po administered via gavage qd for 14 days at 3 days post bleomycin challenge by FACSCalibur flow cytometry; type: functional, organism-based; in short: as §1
Mus musculus [3] = assay: Antifibrotic activity against bleomycin-induced pulmonary fibrosis C57BL/6J mouse model assessed as reduction in oxidative stress by measuring reduction in MDA level in plasma at 60 mg/kg, po administered via gavage qd for 14 days at 3 days post bleomycin challenge; type: functional, organism-based
In short: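 After 33 μg intratracheal bleomycin, female C57BL/6J mice were gavaged once daily for 14 days from day 3 (vehicle saline, 1.4% DMSO; n=8). MDA was measured in heparinized plasma with a kit by absorbance at 532 nm; mean ± SEM.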

Mus musculus [4] = assay: Antifibrotic activity against bleomycin-induced pulmonary fibrosis C57BL/6J mouse model assessed as reduction in lung coefficient at 60 mg/kg, po administered via gavage qd for 14 days at 3 days post bleomycin challenge; type: functional, organism-based
In short: (§2)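 Bleomycin was given intratracheally (33 μg) to female C57BL/6J mice, 5‒6 weeks old. Daily oral gavage followed for 14 days from day 3, with 1.4% DMSO saline vehicle; n=8 per group. Fresh lungs were weighed and lung index was calculated as lung weight/body weight × 100.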

Mus musculus [5] = assay: Antifibrotic activity against bleomycin-induced pulmonary fibrosis C57BL/6J mouse model assessed as reduction in alveolar septal swelling at 60 mg/kg, po administered via gavage qd for 14 days at 3 days post bleomycin challenge by hematoxylin and eosin staining based light microscopic analysis; type: functional, organism-based
In short: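 Intratracheal bleomycin (33 μg) was given to female C57BL/6J mice. Oral gavage started 3 days later and continued once daily for 14 days, with 1.4% DMSO saline as vehicle; n=8. Lungs were formalin-fixed for 24 h and paraffin-embedded. 5 μm sections were H&E-stained and examined by light microscopy at 200×.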

Mus musculus [6] = assay: Antifibrotic activity against bleomycin-induced pulmonary fibrosis C57BL/6J mouse model assessed as reduction in IL6 expression in plasma at 60 mg/kg, po administered via gavage qd for 14 days at 3 days post bleomycin challenge by FACSCalibur flow cytometry; type: functional, organism-based; in short: as §1
[7] = Cytotoxicity against human NHBE cells assessed as reduction in cell viability by CCK8 assay; type: cell-based
In short: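 Human bronchial epithelial (HBE) cells were tested for growth inhibition by CCK-8 assay. IC50 values are means of three separate experiments.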

[8] = biological target: Tyrosine-protein kinase BTK (Homo sapiens, UniProt Q06187); assay: Inhibition of BTK (unknown origin) by ADP-Glo kinase assay
Chain of Tyrosine-protein kinase BTK (Q06187 whole entry): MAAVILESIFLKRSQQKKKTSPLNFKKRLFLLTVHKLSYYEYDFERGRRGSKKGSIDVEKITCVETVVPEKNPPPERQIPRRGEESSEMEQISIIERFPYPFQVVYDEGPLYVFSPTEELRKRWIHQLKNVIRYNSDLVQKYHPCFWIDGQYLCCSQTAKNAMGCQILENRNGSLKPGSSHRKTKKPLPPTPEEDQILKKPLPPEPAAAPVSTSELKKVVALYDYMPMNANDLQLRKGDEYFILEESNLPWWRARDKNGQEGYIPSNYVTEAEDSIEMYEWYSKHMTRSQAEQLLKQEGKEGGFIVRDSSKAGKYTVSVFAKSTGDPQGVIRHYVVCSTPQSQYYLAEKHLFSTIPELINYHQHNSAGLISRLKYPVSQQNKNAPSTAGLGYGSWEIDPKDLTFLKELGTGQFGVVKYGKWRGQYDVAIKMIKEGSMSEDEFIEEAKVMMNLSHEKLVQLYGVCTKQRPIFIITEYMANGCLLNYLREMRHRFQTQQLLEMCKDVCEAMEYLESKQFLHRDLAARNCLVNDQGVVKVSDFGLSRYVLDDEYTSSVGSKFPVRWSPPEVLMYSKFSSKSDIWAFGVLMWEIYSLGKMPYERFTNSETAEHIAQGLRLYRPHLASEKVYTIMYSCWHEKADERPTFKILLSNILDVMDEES
In short: (§3)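 ADP-Glo luminescent assay run at compound concentrations of 0.1, 1, 10, 100 and 1000 nM. The kinase reaction ran in 1× kinase buffer for 60 min at room temperature. ADP-Glo reagent was then added to stop the reaction and deplete ATP (40 min, RT), followed by detection reagent (30 min, RT) and a luminescence read. IC50s came from curve fitting; means of three experiments.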

[9] = biological target: T1, Tyrosine-protein kinase JAK3 (Homo sapiens, UniProt P52333); assay: Inhibition of recombinant human N-terminal GST-tagged JAK3 (781 to end residues) expressed in baculovirus infected Sf9 cells using poly (Glu,Tyr) 4:1 as substrate incubated for 60 mins in presence of ATP by ADP-Glo kinase assay; in short: as §3
T1 sequence (P52333 whole entry): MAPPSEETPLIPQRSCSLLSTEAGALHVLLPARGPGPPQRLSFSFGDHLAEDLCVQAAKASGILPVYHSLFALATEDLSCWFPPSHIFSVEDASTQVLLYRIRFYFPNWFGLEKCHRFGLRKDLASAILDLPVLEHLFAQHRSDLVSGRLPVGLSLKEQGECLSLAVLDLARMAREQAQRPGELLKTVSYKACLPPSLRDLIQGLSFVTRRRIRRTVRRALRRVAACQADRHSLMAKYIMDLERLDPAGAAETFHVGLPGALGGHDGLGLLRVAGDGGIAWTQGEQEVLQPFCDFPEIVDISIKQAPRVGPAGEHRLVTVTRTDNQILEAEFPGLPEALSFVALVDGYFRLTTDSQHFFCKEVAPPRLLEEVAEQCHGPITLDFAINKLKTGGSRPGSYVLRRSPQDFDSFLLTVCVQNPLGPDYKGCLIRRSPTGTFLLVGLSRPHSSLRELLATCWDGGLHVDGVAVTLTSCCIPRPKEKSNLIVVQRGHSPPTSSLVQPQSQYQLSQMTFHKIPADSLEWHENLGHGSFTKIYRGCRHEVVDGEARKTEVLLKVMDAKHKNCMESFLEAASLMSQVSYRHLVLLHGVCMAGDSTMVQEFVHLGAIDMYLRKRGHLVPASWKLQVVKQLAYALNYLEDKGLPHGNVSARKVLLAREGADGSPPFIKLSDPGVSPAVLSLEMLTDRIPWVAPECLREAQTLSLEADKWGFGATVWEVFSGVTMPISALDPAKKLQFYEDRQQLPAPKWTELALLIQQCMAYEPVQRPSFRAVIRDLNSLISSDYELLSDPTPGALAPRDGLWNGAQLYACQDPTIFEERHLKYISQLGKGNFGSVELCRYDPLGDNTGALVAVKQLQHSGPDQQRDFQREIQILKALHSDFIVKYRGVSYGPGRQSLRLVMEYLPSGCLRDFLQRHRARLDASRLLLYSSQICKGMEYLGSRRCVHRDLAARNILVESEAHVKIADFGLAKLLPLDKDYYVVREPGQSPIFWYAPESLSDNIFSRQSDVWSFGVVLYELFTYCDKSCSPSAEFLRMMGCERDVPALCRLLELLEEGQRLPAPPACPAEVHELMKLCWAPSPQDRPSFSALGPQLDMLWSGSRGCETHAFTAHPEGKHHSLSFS

Mus musculus [10] = assay: Antifibrotic activity against bleomycin-induced pulmonary fibrosis C57BL/6J mouse model assessed as reduction in lung coefficient at 30 to 60 mg/kg, po administered via gavage qd for 14 days at 3 days post bleomycin challenge; type: functional, organism-based; in short: as §2
Mus musculus [11] = assay: Antifibrotic activity against bleomycin-induced pulmonary fibrosis C57BL/6J mouse model assessed as reduction in IL17A expression in plasma at 30 to 60 mg/kg, po administered via gavage qd for 14 days at 3 days post bleomycin challenge by FACSCalibur flow cytometry; type: functional, organism-based; in short: as §1
Mus musculus [12] = assay: Antifibrotic activity against bleomycin-induced pulmonary fibrosis C57BL/6J mouse model assessed as reduction in IL6 expression in plasma at 30 to 60 mg/kg, po administered via gavage qd for 14 days at 3 days post bleomycin challenge by FACSCalibur flow cytometry; type: functional, organism-based; in short: as §1
Mus musculus [13] = assay: Antifibrotic activity against bleomycin-induced pulmonary fibrosis C57BL/6J mouse model assessed as reduction in collagen deposition by measuring hydroxyproline content in lungs at 60 mg/kg, po administered via gavage qd for 14 days at 3 days post bleomycin challenge by hydroxyproline assay; type: functional, organism-based
In short: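 Bleomycin model in female C57BL/6J mice: 33 μg intratracheal, then daily oral dosing for 14 days beginning on day 3, vehicle saline with 1.4% DMSO, n=8. Lungs were perfused with saline and lavaged with PBS/1 mM EDTA. The left lobe was assayed for hydroxyproline with a kit by absorbance at 550 nm; mean ± SEM.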

Mus musculus [14] = assay: Antifibrotic activity against bleomycin-induced pulmonary fibrosis C57BL/6J mouse model assessed as reduction in TNF-alpha expression in plasma at 30 to 60 mg/kg, po administered via gavage qd for 14 days at 3 days post bleomycin challenge by FACSCalibur flow cytometry; type: functional, organism-based; in short: as §1

| SMILES | Activity (Mus musculus [3]) | Activity (Mus musculus [5]) | IC50 [7] | IC50 [8] | IC50 [9] | other results |
| --- | --- | --- | --- | --- | --- | --- |
| COc1cc2ncnc(Nc3ccc(F)c(Cl)c3)c2cc1OCCCN1CCOCC1 | Active | Active | – | – | – | Activity (Mus musculus [1]): Active; Activity (Mus musculus [2]): Active; Activity (Mus musculus [4]): Active; Activity (Mus musculus [6]): Active |
| C=CC(=O)Nc1cccc(Oc2nc(Nc3ccc(OCCCN4CCOCC4)cc3)nc3ccsc23)c1 | – | – | > 40000 nM | > 100 nM | 89.2 nM | – |
| COC(=O)c1ccc2c(c1)NC(=O)/C2=C(\Nc1ccc(N(C)C(=O)CN2CCN(C)CC2)cc1)c1ccccc1 | Active | Active | – | – | – | Activity (Mus musculus [10]): Active; Activity (Mus musculus [11]): Active; Activity (Mus musculus [12]): Active; Activity (Mus musculus [13]): Active; Activity (Mus musculus [14]): Active |
| C=CC(=O)Nc1cccc(Nc2nc(Nc3ccc(CN4CCOCC4)cc3)nc3ccsc23)c1 | – | – | 8270 nM | > 100 nM | 59.4 nM | – |
| C=CC(=O)Nc1cccc(Oc2nc(Nc3ccc(SCCCN4CCOCC4)cc3)nc3ccsc23)c1 | – | – | > 40000 nM | > 100 nM | 46 nM | – |

From ChEMBL document CHEMBL4613238, “Synthesis and biological activity of thieno[3,2-d]pyrimidines as potent JAK3 inhibitors for the treatment of idiopathic pulmonary fibrosis” (Bioorg Med Chem, 2020)
